Measured values: ChEMBL document CHEMBL4004831, “Naphthalene diimide-polyamine hybrids as antiproliferative agents: Focus on the architecture of the polyamine chains” (Eur J Med Chem, 2017)
Each block holds one compound with its values, some of them ahead of it.

Assays:
[1] = test system: MDA-MB-468; assay: Growth inhibition of human MDA-MB-468 cells incubated for 48 hrs by sulforhodamine B assay; format: functional; details: MDA-MB-468, 48 h
[2] = test system: NCI-H522; assay: Growth inhibition of human NCI-H522 cells incubated for 48 hrs by sulforhodamine B assay; format: functional; details: NCI-H522, 48 h
[3] = test system: NCI-H460; assay: Growth inhibition of human NCI-H460 cells incubated for 48 hrs by sulforhodamine B assay; format: functional; details: NCI-H460, 48 h
[4] = test system: LOX IMVI; assay: Growth inhibition of human LOXIMVI cells incubated for 48 hrs by sulforhodamine B assay; format: functional
[5] = test system: SR; assay: Growth inhibition of human SR cells incubated for 48 hrs by sulforhodamine B assay; format: functional
[6] = test system: MDA-MB-435; assay: Growth inhibition of human MDA-MB-435 cells incubated for 48 hrs by sulforhodamine B assay; format: functional; details: MDA-MB-435, 48 h
[7] = test system: A498; assay: Growth inhibition of human A498 cells incubated for 48 hrs by sulforhodamine B assay; format: functional; details: A498, 48 h
[8] = test system: NCI-H226; assay: Growth inhibition of human NCI-H226 cells incubated for 48 hrs by sulforhodamine B assay; format: functional; details: NCI-H226, 48 h
[9] = test system: NCI-H23; assay: Growth inhibition of human NCI-H23 cells incubated for 48 hrs by sulforhodamine B assay; format: functional; details: NCI-H23, 48 h
[10] = test system: SNB-75; assay: Growth inhibition of human SNB75 cells incubated for 48 hrs by sulforhodamine B assay; format: functional; details: SNB-75, 48 h
[11] = test system: UACC-257; assay: Growth inhibition of human UACC257 cells incubated for 48 hrs by sulforhodamine B assay; format: functional; details: UACC-257, 48 h
[12] = test system: OVCAR-4; assay: Growth inhibition of human OVCAR4 cells incubated for 48 hrs by sulforhodamine B assay; format: functional; details: OVCAR-4, 48 h
[13] = test system: SF-268; assay: Growth inhibition of human SF268 cells incubated for 48 hrs by sulforhodamine B assay; format: functional; details: SF-268, 48 h
[14] = test system: SF-295; assay: Growth inhibition of human SF295 cells incubated for 48 hrs by sulforhodamine B assay; format: functional; details: SF-295, 48 h
[15] = test system: SW-620; assay: Growth inhibition of human SW620 cells incubated for 48 hrs by sulforhodamine B assay; format: functional; details: SW-620, 48 h
[16] = test system: K562; assay: Growth inhibition of human K562 cells incubated for 48 hrs by sulforhodamine B assay; format: functional; details: K562, 48 h
[17] = test system: U-251; assay: Growth inhibition of human U251 cells incubated for 48 hrs by sulforhodamine B assay; format: functional; details: U-251, 48 h
[18] = test system: SK-OV-3; assay: Growth inhibition of human SKOV3 cells incubated for 48 hrs by sulforhodamine B assay; format: functional; details: SK-OV-3, 48 h
[19] = test system: UO-31; assay: Growth inhibition of human UO31 cells incubated for 48 hrs by sulforhodamine B assay; format: functional; details: UO-31, 48 h
[20] = test system: TK-10; assay: Growth inhibition of human TK10 cells incubated for 48 hrs by sulforhodamine B assay; format: functional; details: TK-10, 48 h
[21] = test system: OVCAR-8; assay: Growth inhibition of human OVCAR8 cells incubated for 48 hrs by sulforhodamine B assay; format: functional; details: OVCAR-8, 48 h
[22] = test system: NCI/ADR-RES; assay: Growth inhibition of human NCI-ADR-RES cells incubated for 48 hrs by sulforhodamine B assay; format: functional
[23] = test system: M14; assay: Growth inhibition of human M14 cells incubated for 48 hrs by sulforhodamine B assay; format: functional; details: M14, 48 h
[24] = test system: SN12C; assay: Growth inhibition of human SN12C cells incubated for 48 hrs by sulforhodamine B assay; format: functional
[25] = test system: OVCAR-5; assay: Growth inhibition of human OVCAR5 cells incubated for 48 hrs by sulforhodamine B assay; format: functional; details: OVCAR-5, 48 h
[26] = test system: SK-MEL-5; assay: Growth inhibition of human SK-MEL-5 cells incubated for 48 hrs by sulforhodamine B assay; format: functional; details: SK-MEL-5, 48 h
[27] = test system: KM12; assay: Growth inhibition of human KM12 cells incubated for 48 hrs by sulforhodamine B assay; format: functional; details: KM12, 48 h
[28] = test system: HCT-116; assay: Growth inhibition of human HCT116 cells incubated for 48 hrs by sulforhodamine B assay; format: functional; details: HCT-116, 48 h
[29] = test system: DU-145; assay: Growth inhibition of human DU145 cells incubated for 48 hrs by sulforhodamine B assay; format: functional; details: DU-145, 48 h
[30] = test system: SNB-19; assay: Growth inhibition of human SNB19 cells incubated for 48 hrs by sulforhodamine B assay; format: functional; details: SNB-19, 48 h
[31] = test system: HOP-62; assay: Growth inhibition of human HOP62 cells incubated for 48 hrs by sulforhodamine B assay; format: functional; details: HOP-62, 48 h
[32] = Stabilization of 5'Dabcyl/3'FAM labeled duplex DNA (unknown origin) assessed as increase in melting temperature at 2.5 uM pretreated for 5 mins at 30 degreeC followed by 5 mins incubation at 95 degreeC by fluorescence assay
Procedure, shortened: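 FRET melting in LiP buffer (10 mM LiOH, 50 mM KCl, pH 7.0 with H3PO4), ex 488 nm, em 520 nm. Samples were held 5 min at 30 °C, heated at 1 °C/min to 95 °C, held 5 min, then re-annealed. Tm came from first derivatives; ΔTm = shift with ligand at 2.5; at least three runs.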

[33] = test system: MCF7; assay: Growth inhibition of human MCF7 cells incubated for 48 hrs by sulforhodamine B assay; format: functional; details: MCF7, 48 h
[34] = test system: HCC 2998; assay: Growth inhibition of human HCC2998 cells incubated for 48 hrs by sulforhodamine B assay; format: functional; details: HCC 2998, 48 h
[35] = test system: A549; assay: Growth inhibition of human A549/ATCC cells incubated for 48 hrs by sulforhodamine B assay; format: functional; details: A549, 48 h
[36] = test system: BT-549; assay: Growth inhibition of human BT549 cells incubated for 48 hrs by sulforhodamine B assay; format: functional; details: BT-549, 48 h
[37] = test system: Malme-3M; assay: Growth inhibition of human MALME-3M cells incubated for 48 hrs by sulforhodamine B assay; format: functional
[38] = test system: IGROV-1; assay: Growth inhibition of human IGROV1 cells incubated for 48 hrs by sulforhodamine B assay; format: functional; details: IGROV-1, 48 h
[39] = test system: MDA-MB-231; assay: Growth inhibition of human MDA-MB-231 cells incubated for 48 hrs by sulforhodamine B assay; format: functional; details: MDA-MB-231, 48 h
[40] = test system: ACHN; assay: Growth inhibition of human ACHN cells incubated for 48 hrs by sulforhodamine B assay; format: functional
[41] = test system: UACC-62; assay: Growth inhibition of human UACC62 cells incubated for 48 hrs by sulforhodamine B assay; format: functional; details: UACC-62, 48 h
[42] = test system: HT-29; assay: Growth inhibition of human HT-29 cells incubated for 48 hrs by sulforhodamine B assay; format: functional; details: HT-29, 48 h
[43] = test system: PC-3; assay: Growth inhibition of human PC3 cells incubated for 48 hrs by sulforhodamine B assay; format: functional; details: PC-3, 48 h
[44] = test system: HOP-92; assay: Growth inhibition of human HOP92 cells incubated for 48 hrs by sulforhodamine B assay; format: functional; details: HOP-92, 48 h
[45] = test system: OVCAR-3; assay: Growth inhibition of human OVCAR3 cells incubated for 48 hrs by sulforhodamine B assay; format: functional; details: OVCAR-3, 48 h

GI50 [1]: 456 nM
GI50 [2]: 1220 nM
GI50 [3]: 2080 nM
GI50 [6]: 2070 nM
GI50 [8]: 2990 nM
GI50 [9]: 1720 nM
GI50 [12]: 466 nM
GI50 [15]: 1740 nM
GI50 [16]: 324 nM
GI50 [17]: 1170 nM
GI50 [18]: 4040 nM
GI50 [21]: 2080 nM
GI50 [25]: 5240 nM
GI50 [26]: 1570 nM
GI50 [28]: 717 nM
GI50 [29]: 3650 nM
ΔTm [32]: 10.4 °C
GI50 [33]: 422 nM
GI50 [34]: 2250 nM
GI50 [35]: 3010 nM
GI50 [36]: 2580 nM
GI50 [39]: 2090 nM
GI50 [40]: 4450 nM
GI50 [42]: 2070 nM
GI50 [43]: 5910 nM
GI50 [45]: 2160 nM
Compound: COc1ccccc1CNCCCN1C(=O)c2ccc3c4c(ccc(c24)C1=O)C(=O)N(CCCNCCNCCCN)C3=O
GI50 [4]: 2100 nM
GI50 [5]: 898 nM
GI50 [7]: 5010 nM
GI50 [10]: 3070 nM
GI50 [11]: 2530 nM
GI50 [13]: 2100 nM
GI50 [14]: 2770 nM
GI50 [19]: 10800 nM
GI50 [20]: 6650 nM
GI50 [22]: 23100 nM
GI50 [23]: 2070 nM
GI50 [24]: 2090 nM
GI50 [27]: 3250 nM
GI50 [30]: 2180 nM
GI50 [31]: 2460 nM
GI50 [37]: 1610 nM
GI50 [38]: 3690 nM
GI50 [41]: 1680 nM
GI50 [44]: 6700 nM

GI50 [1]: 246 nM
GI50 [2]: 572 nM
GI50 [3]: 154 nM
GI50 [6]: 570 nM
GI50 [8]: 746 nM
GI50 [9]: 318 nM
GI50 [12]: 873 nM
GI50 [15]: 109 nM
GI50 [16]: 264 nM
GI50 [17]: 108 nM
GI50 [18]: 1040 nM
GI50 [21]: 73 nM
GI50 [25]: 1410 nM
GI50 [26]: 484 nM
GI50 [28]: 135 nM
GI50 [29]: 638 nM
ΔTm [32]: 7 °C
GI50 [33]: 129 nM
GI50 [34]: 352 nM
GI50 [35]: 148 nM
GI50 [36]: 1440 nM
GI50 [39]: 1420 nM
GI50 [40]: 529 nM
GI50 [42]: 160 nM
GI50 [43]: 477 nM
GI50 [45]: 332 nM
Compound: COc1ccccc1CNCCCN1C(=O)c2ccc3c4c(ccc(c24)C1=O)C(=O)N(CCCNCCCN)C3=O
GI50 [4]: 302 nM
GI50 [5]: 28 nM
GI50 [7]: 398 nM
GI50 [10]: 1300 nM
GI50 [11]: 625 nM
GI50 [13]: 410 nM
GI50 [14]: 456 nM
GI50 [19]: 745 nM
GI50 [20]: 1610 nM
GI50 [22]: 1160 nM
GI50 [23]: 992 nM
GI50 [24]: 538 nM
GI50 [27]: 705 nM
GI50 [30]: 702 nM
GI50 [31]: 466 nM
GI50 [37]: 393 nM
GI50 [38]: 275 nM
GI50 [41]: 655 nM
GI50 [44]: 1120 nM
